Reference: ChEMBL document CHEMBL4014301, “Design, synthesis and evaluation of 4-substituted anthra[2,1-c][1,2,5]thiadiazole-6,11-dione derivatives as novel non-camptothecin topoisomerase I inhibitors” (Bioorg Med Chem Lett, 2017)
pIC50: −log10 of the molar value. Activity calls are given as the source filed them. The rule behind the calls is not given here.

Tests used:
[1] = tested on: A549; assay: Antiproliferative activity against human A549 cells after 72 hrs by MTT assay; format: functional, cell-based
[2] = tested on: HCT-116; assay: Antiproliferative activity against human HCT116 cells after 72 hrs by MTT assay; format: functional, cell-based
[3] = tested on: ZR-75-30; assay: Antiproliferative activity against human ZR-7530 cells after 72 hrs by MTT assay; format: functional, cell-based
[4] = molecular target: T1, DNA topoisomerase 1 (Homo sapiens) (UniProt P11387); assay: Inhibition of DNA topoisomerase 1 (unknown origin) assessed as reduction in supercoiled pBR322 plasmid DNA relaxation at 100 uM after 15 mins by ethidium bromide staining based agarose gel electrophoresis
T1 sequence (whole entry): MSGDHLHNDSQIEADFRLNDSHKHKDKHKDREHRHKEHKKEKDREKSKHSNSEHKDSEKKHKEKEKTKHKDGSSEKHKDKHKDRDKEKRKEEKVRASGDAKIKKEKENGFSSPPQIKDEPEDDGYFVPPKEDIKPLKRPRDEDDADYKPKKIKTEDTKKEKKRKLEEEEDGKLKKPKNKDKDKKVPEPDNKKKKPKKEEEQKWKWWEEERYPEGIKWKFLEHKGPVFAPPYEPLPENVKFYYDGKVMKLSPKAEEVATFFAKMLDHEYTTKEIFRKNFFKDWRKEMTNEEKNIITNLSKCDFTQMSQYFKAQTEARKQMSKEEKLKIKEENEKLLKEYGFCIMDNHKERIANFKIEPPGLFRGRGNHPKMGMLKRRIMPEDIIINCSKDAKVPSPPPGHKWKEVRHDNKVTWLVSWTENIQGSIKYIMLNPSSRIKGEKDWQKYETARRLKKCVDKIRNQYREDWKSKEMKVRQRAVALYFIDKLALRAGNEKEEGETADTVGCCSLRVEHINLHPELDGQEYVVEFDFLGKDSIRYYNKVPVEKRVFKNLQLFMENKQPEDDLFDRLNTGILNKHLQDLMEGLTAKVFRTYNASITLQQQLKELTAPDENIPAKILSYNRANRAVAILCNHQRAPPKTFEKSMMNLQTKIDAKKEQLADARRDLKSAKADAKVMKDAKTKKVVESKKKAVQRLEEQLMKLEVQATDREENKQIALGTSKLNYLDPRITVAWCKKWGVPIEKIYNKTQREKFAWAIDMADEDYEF
How it was run: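 Supercoiled pBR322 plasmid incubated with Top1, with or without compound at 1, 10 and 100 µM. Relaxation inhibition read from agarose gel bands.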

[5] = molecular target: T1, DNA topoisomerase 1 (Homo sapiens); assay: Inhibition of DNA topoisomerase-1 (unknown origin) mediated DNA relaxation assessed as DNA intercalation at 100 uM using supercoiled pBR322 plasmid DNA as substrate after 60 mins by ethidium bromide staining based agarose gel electrophoresis
How it was run: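 Unwinding assay with excess Top1 acting on supercoiled pBR322 in the presence of compound at 100 µM. Ethidium bromide at 1 µg/mL used as intercalator reference. Compound removed by phenol extraction after relaxation. Nicked, relaxed and supercoiled forms resolved on gel.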

pIC50 ([1]; Homo sapiens, A549, 72 h)	pIC50 ([2]; Homo sapiens, HCT-116, 72 h)	inhibition [4]	inhibition [5]	SMILES	pIC50 ([3]; Homo sapiens, ZR-75-30, 72 h)	pIC50 ([1]; a549)	pIC50 ([2]; hct-116)	pIC50 ([3]; zr-75-30)
4.85	5.48	Active		CN1CCN(c2cc3c(c4nsnc24)C(=O)c2ccccc2C3=O)CC1	5.57			
5.17	5.15	Active		CC(C)Nc1cc2c(c3nsnc13)C(=O)c1ccccc1C2=O	5.52			
4.51	4.27			CCCCCCCCNc1cc2c(c3nsnc13)C(=O)c1ccccc1C2=O	4.66			
< 4.30	5.01			O=C1c2ccccc2C(=O)c2c1cc(Sc1ccc(F)cc1)c1nsnc21	4.70			
< 4.00	< 4.00			O=C1c2ccccc2C(=O)c2c1cc(N1CCCCC1)c1nsnc21	5.09			
< 4.30	< 4.30			CCOc1cccc(Sc2cc3c(c4nsnc24)C(=O)c2ccccc2C3=O)c1	< 4.30			
4.01	4.74			O=C1c2ccccc2C(=O)c2c1cc(S(=O)(=O)c1ccc(Br)cc1)c1nsnc21	4.03			
< 4.00	< 4.00			CC(C)c1ccc(Sc2cc3c(c4nsnc24)C(=O)c2ccccc2C3=O)cc1	< 4.00			
< 4.00	< 4.00			CCCNc1cc2c(c3nsnc13)C(=O)c1ccccc1C2=O	< 4.00			
< 4.00	4.68			Cc1cccc(Sc2cc3c(c4nsnc24)C(=O)c2ccccc2C3=O)c1	4.31			
5.42	5.29			O=C1c2ccccc2C(=O)c2c1cc(NC1CCCCC1)c1nsnc21	5.39			
< 4.00	< 4.00			COc1ccc(Sc2cc3c(c4nsnc24)C(=O)c2ccccc2C3=O)cc1	< 4.00			
< 4.00	4.59			Cc1ccc(Sc2cc3c(c4nsnc24)C(=O)c2ccccc2C3=O)cc1	4.66			
4.36	4.47			CCCCCCCNc1cc2c(c3nsnc13)C(=O)c1ccccc1C2=O	4.92			
< 4.00	4.17			O=C1c2ccccc2C(=O)c2c1cc(S(=O)(=O)Cc1ccccc1)c1nsnc21	< 4.00			
< 4.00	< 4.00			CCOc1cccc(S(=O)(=O)c2cc3c(c4nsnc24)C(=O)c2ccccc2C3=O)c1	< 4.00			

pIC50 ([1]; Homo sapiens, A549, 72 h)	pIC50 ([2]; Homo sapiens, HCT-116, 72 h)	inhibition [4]	inhibition [5]	SMILES	pIC50 ([3]; Homo sapiens, ZR-75-30, 72 h)	pIC50 ([1]; a549)	pIC50 ([2]; hct-116)	pIC50 ([3]; zr-75-30)
< 4.00	< 4.00			O=C1c2ccccc2C(=O)c2c1cc(S(=O)(=O)c1nc3ccccc3s1)c1nsnc21	< 4.00			
< 4.30	< 4.30			O=C1c2ccccc2C(=O)c2c1cc(Sc1cccc(F)c1)c1nsnc21	< 4.30			
< 4.00	4.00			CCOc1ccc(Nc2cc3c(c4nsnc24)C(=O)c2ccccc2C3=O)cc1	4.04			
< 4.30	< 4.30			COc1ccc(S(=O)(=O)c2cc3c(c4nsnc24)C(=O)c2ccccc2C3=O)cc1	< 4.30			
	5.20			CCc1c2c(nc3ccc(OC(=O)N4CCC(N5CCCCC5)CC4)cc13)-c1cc3c(c(=O)n1C2)COC(=O)[C@]3(O)CC [IRINOTECAN]	4.74			
< 4.00	< 4.00	Active		O=C1c2ccccc2C(=O)c2c1cc(SCc1ccccc1Cl)c1nsnc21	< 4.00			
< 4.00	4.06			O=C1c2ccccc2C(=O)c2c1cc(NCc1cccnc1)c1nsnc21	4.92			
5.40	5.72			O=C1c2ccccc2C(=O)c2c1cc(NCc1ccccc1)c1nsnc21	5.35			
< 4.00	< 4.00			O=C1c2ccccc2C(=O)c2c1cc(N1CCN(c3ccccn3)CC1)c1nsnc21	< 4.00			
< 4.00	< 4.00			O=C1c2ccccc2C(=O)c2c1cc(N1CCN(Cc3ccccc3)CC1)c1nsnc21	< 4.00			
< 4.00	< 4.00			O=C1c2ccccc2C(=O)c2c1cc(Sc1cccc(Cl)c1)c1nsnc21	< 4.00			
< 4.00	< 4.00			O=C1c2ccccc2C(=O)c2c1cc(SCc1ccccc1)c1nsnc21	< 4.00			
< 4.00	4.30			CCCCCCNc1cc2c(c3nsnc13)C(=O)c1ccccc1C2=O	4.33			
< 4.00	4.96	Active		O=C1c2ccccc2C(=O)c2c1cc(S(=O)(=O)Cc1ccccc1Cl)c1nsnc21	< 4.00			
< 4.00	4.11			Cc1cccc(S(=O)(=O)c2cc3c(c4nsnc24)C(=O)c2ccccc2C3=O)c1	< 4.00			
< 4.00	4.14			O=C1c2ccccc2C(=O)c2c1cc(NCc1ccc(C(F)(F)F)cc1)c1nsnc21	4.01			

Continued, compound first:

SMILES	pIC50 ([1]; Homo sapiens, A549, 72 h)	pIC50 ([2]; Homo sapiens, HCT-116, 72 h)	inhibition [4]	inhibition [5]	pIC50 ([3]; Homo sapiens, ZR-75-30, 72 h)	pIC50 ([1]; a549)	pIC50 ([2]; hct-116)	pIC50 ([3]; zr-75-30)
O=C1c2ccccc2C(=O)c2c1cc(S(=O)(=O)c1ccc(Cl)cc1)c1nsnc21	< 4.00	4.82			< 4.00			
O=C1c2ccccc2C(=O)c2c1cc(S(=O)(=O)c1cccs1)c1nsnc21	< 4.00	5.82	Active	inactive	4.62			
O=C1c2ccccc2C(=O)c2c1cc(S(=O)(=O)c1ccc(F)cc1)c1nsnc21	< 4.00	4.64			4.44			
CC(C)(C)c1ccc(Sc2cc3c(c4nsnc24)C(=O)c2ccccc2C3=O)cc1	< 4.00	< 4.00			< 4.00			
O=C1c2ccccc2C(=O)c2c1cc(Sc1nc3ccccc3s1)c1nsnc21	< 4.00	< 4.00			< 4.00			
O=C1c2ccccc2C(=O)c2c1cc(Sc1ccccc1)c1nsnc21	< 4.00	< 4.00			< 4.00			
O=C1c2ccccc2C(=O)c2c1cc(Sc1cccs1)c1nsnc21	< 4.00	< 4.00	Active	inactive	< 4.00			
O=C1c2ccccc2C(=O)c2c1cc(S(=O)(=O)c1cccc(Cl)c1)c1nsnc21	< 4.00	< 4.00			< 4.00			
CC[C@@]1(O)C(=O)OCc2c1cc1n(c2=O)Cc2cc3ccccc3nc2-1 [CAMPTOTHECIN]		6.92			6.62			
CCC(C)Nc1cc2c(c3nsnc13)C(=O)c1ccccc1C2=O (stereo unspecified)	< 4.00	4.24			< 4.00			
O=C1c2ccccc2C(=O)c2c1cc(S(=O)(=O)c1cccc(F)c1)c1nsnc21	< 4.00	4.62			< 4.00			
CC(C)(C)OC(=O)N1CCN(c2cc3c(c4nsnc24)C(=O)c2ccccc2C3=O)CC1	< 4.00	< 4.00			< 4.00			
O=C1c2ccccc2C(=O)c2c1cc(N1CCCC1)c1nsnc21	< 4.00	4.17			4.35			
O=C1c2ccccc2C(=O)c2c1cc(Sc1ccc(Br)cc1)c1nsnc21	< 4.00	< 4.00			< 4.00			
O=C1c2ccccc2C(=O)c2c1cc(S(=O)(=O)c1ccccc1)c1nsnc21	< 4.00	4.46			< 4.00			
CC(C)(C)c1ccc(S(=O)(=O)c2cc3c(c4nsnc24)C(=O)c2ccccc2C3=O)cc1	< 4.30	4.47			< 4.30			
O=C1c2ccccc2C(=O)c2c1cc(NCc1ccc(Cl)cc1)c1nsnc21	< 4.00	< 4.00			< 4.00			
CC(C)c1ccc(S(=O)(=O)c2cc3c(c4nsnc24)C(=O)c2ccccc2C3=O)cc1	< 4.00	4.57			4.08			
O=C1c2ccccc2C(=O)c2c1cc(S(=O)(=O)c1ccc3ccccc3c1)c1nsnc21	< 4.00	5.17	Active		4.64			
O=C1c2ccccc2C(=O)c2c1cc(Sc1ccc3ccccc3c1)c1nsnc21	< 4.00	< 4.00	Active		< 4.00			
O=C1c2ccccc2C(=O)c2c1cc(Sc1ccc(Cl)cc1)c1nsnc21	< 4.00	< 4.00			< 4.00			
CC(C)CNc1cc2c(c3nsnc13)C(=O)c1ccccc1C2=O			Active			< 4.00	5.20	5.51
